{"source": "PubChem BioAssay AID588826", "about": "(Broad Institute, 2011)", "key": {"[1]": {"test_system": "ldlA[mSR-BI] CHO cells viability, CellTiter-Glo ATP, 24 h", "assay": "cell viability loss, SR-BI-overexpressing CHO line – CellTiter-Glo luminescence, 24 h, dry powder, set 3, cytotoxicity control for SR-BI HDL uptake inhibitor project, dose response (AID 588826)", "procedure,_shortened": "(§1)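 Assay system: ldlA[mSR-BI] cells; Buffer or medium: Ham's F12 growth medium with 10% FCS; Signal: ATP luminescence, CellTiter-Glo; Times: 24 h compound exposure at 37 °C, read 10 min after reagent; Read-out basis: cell viability IC50.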"}, "[2]": {"assay": "cell viability loss, SR-BI-overexpressing CHO line – CellTiter-Glo luminescence, 24 h, dry powder, set 3, cytotoxicity control for SR-BI HDL uptake inhibitor project, dose response (AID 588826)", "details": "ldlA[mSR-BI] CHO cells viability, CellTiter-Glo ATP, 24 h", "procedure,_shortened": "as §1"}}, "note": "Several values for one entry are separate records, joined by “and”; a condition that tells them apart may be missing. Identical values can stand only once. Activity calls are given as the source filed them.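 How the source made its calls: active means compounds cutting cell viability whose fitted half-maximal concentration is at most twice the top tested dose; inconclusive means flat loss between 30% and 70%, or poor curve fit; inactive means opposite effect, flat within 30%, or weaker potency.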", "data": [{"smiles": "Cc1ccc2oc(-c3cccc(NC(=O)c4cc(-n5cnnc5)ccc4Cl)c3)nc2c1", "values": [{"measurement": "IC50", "setting": "[1]", "result": 39.9, "unit": "µM"}]}, {"smiles": "CCCCCCC1CCC/C1=N\\NC(N)=S", "note": "(stereo not given)", "values": [{"measurement": "IC50", "setting": "[1]", "result": 4.46, "unit": "µM"}]}, {"smiles": "COc1ccc(-c2nnn(CC(=O)N(C3CCCCC3)C(C(=O)NC3CCCC3)C(C)C)n2)cc1OC", "note": "(stereo not given)", "values": [{"measurement": "activity change, negative = cytotoxicity", "setting": "[2]; at 35 µM (top of the series)", "result": "-15.8% (inactive)"}]}, {"smiles": "CCC(=O)N1CC(C)(C)c2cc(-c3csc(NC(=O)c4cc(OC)cc(OC)c4)n3)ccc21", "values": [{"measurement": "activity change, negative = cytotoxicity", "setting": "[2]; at 35 µM (top of the series)", "result": "-3.5% (inactive)"}]}, {"smiles": "C[C@@H]1CN([C@@H](C)CO)C(=O)Cc2cc(NC(=O)Nc3ccc(C(F)(F)F)cc3)ccc2O[C@@H]1CN(C)S(=O)(=O)c1ccc(Cl)cc1", "values": [{"measurement": "activity change, negative = cytotoxicity", "setting": "[2]; at 30 µM (top of the series)", "result": "-40.4% (inactive)"}]}, {"smiles": "CCOC(=O)N1CCC(NC(=O)c2ccc3c(c2)N(Cc2ccc(F)cc2)CCS3)CC1", "values": [{"measurement": "activity change, negative = cytotoxicity", "setting": "[2]; at 35 µM (top of the series)", "result": "-13.6% (inactive)"}]}, {"smiles": "CCC(=O)N1CCc2cc(-c3csc(NC(=O)c4cccc(C#N)c4)n3)ccc21", "values": [{"measurement": "activity change, negative = cytotoxicity", "setting": "[2]; at 35 µM (top of the series)", "result": "-0.356% (inactive)"}]}, {"smiles": "CCC(=O)N1CCc2cc(-c3csc(NC(=O)c4cccc(OC)c4)n3)ccc21", "values": [{"measurement": "activity change, negative = cytotoxicity", "setting": "[2]; at 35 µM (top of the series)", "result": "3.32% (inactive)"}]}, {"smiles": "CCNC(=O)N1CCc2cc(-c3csc(NC(=O)c4cc(OC)cc(OC)c4)n3)ccc21", "values": [{"measurement": "activity change, negative = cytotoxicity", "setting": "[2]; at 35 µM (top of the series)", "result": "-8.64% (inactive)"}]}, {"smiles": "CC(C(=O)NC1CCCC1)N(C(=O)Cn1nnc(-c2ccc(Cl)cc2)n1)C1CCCCC1", "note": "(stereo not given)", "values": [{"measurement": "IC50", "setting": "[1]", "result": 53, "unit": "µM"}]}, {"smiles": "CC(=O)N1CCc2cc(-c3nc(NC(=O)c4cccc(OC(F)(F)F)c4)sc3C)ccc21", "values": [{"measurement": "activity change, negative = cytotoxicity", "setting": "[2]; at 35 µM (top of the series)", "result": "1.36% (inactive)"}]}, {"smiles": "C[C@H]1CN([C@@H](C)CO)C(=O)c2cccc(NC(=O)Nc3ccccc3)c2O[C@@H]1CN(C)Cc1ccc(Cl)c(Cl)c1", "values": [{"measurement": "IC50", "setting": "[1]", "result": 16.1, "unit": "µM"}]}, {"smiles": "CCC(=O)N1CCc2cc(-c3csc(NC(=O)c4ccc5c(c4)OCO5)n3)ccc21", "values": [{"measurement": "activity change, negative = cytotoxicity", "setting": "[2]; at 35 µM (top of the series)", "result": "1.94% (inactive)"}]}, {"smiles": "COc1c(NC(=O)C(=O)c2ccc(OCCN3CCOCC3)c3ccccc23)cc(C(C)(C)C)cc1NS(C)(=O)=O", "values": [{"measurement": "IC50", "setting": "[1]", "result": 17.8, "unit": "µM"}]}, {"smiles": "COc1cc(OC)cc(C(=O)Nc2nc(-c3ccc4c(c3)CCN4C(=O)OC(C)(C)C)cs2)c1", "values": [{"measurement": "activity change, negative = cytotoxicity", "setting": "[2]; at 35 µM (top of the series)", "result": "5.45% (inactive)"}]}, {"smiles": "C[C@@H]1CN([C@H](C)CO)C(=O)c2cc(NC(=O)Cc3cn(C)c4ccccc34)ccc2O[C@H]1CN(C)S(=O)(=O)c1ccc(F)cc1", "values": [{"measurement": "activity change, negative = cytotoxicity", "setting": "[2]; at 35 µM (top of the series)", "result": "-4.67% (inactive)"}]}, {"smiles": "CCC(=O)N1CCc2cc(-c3csc(NC(=O)c4ccc(Cl)s4)n3)ccc21", "values": [{"measurement": "activity change, negative = cytotoxicity", "setting": "[2]; at 35 µM (top of the series)", "result": "-1.8% (inactive)"}]}, {"smiles": "COc1ccc(-c2nnn(CC(=O)N(C3CCN(C)CC3)C(C)C(=O)NC3CCCC3)n2)cc1OC", "note": "(stereo not given)", "values": [{"measurement": "activity change, negative = cytotoxicity", "setting": "[2]; at 35 µM (top of the series)", "result": "9.25% (inactive)"}]}, {"smiles": "CC(C(=O)NC1CCCC1)N(C(=O)Cn1nnc(-c2ccccc2)n1)C1CCCCC1", "note": "(stereo not given)", "values": [{"measurement": "activity change, negative = cytotoxicity", "setting": "[2]; at 35 µM (top of the series)", "result": "4.27% (inactive)"}]}, {"smiles": "COCC(=O)N1CCc2cc(-c3csc(NC(=O)c4cc(OC)cc(OC)c4)n3)ccc21", "values": [{"measurement": "activity change, negative = cytotoxicity", "setting": "[2]; at 35 µM (top of the series)", "result": "4.05% (inactive)"}]}, {"smiles": "CCC(=O)N1CCc2cc(-c3csc(NC(=O)c4ccc(F)c(OC)c4)n3)ccc21", "values": [{"measurement": "activity change, negative = cytotoxicity", "setting": "[2]; at 35 µM (top of the series)", "result": "-12.3% (inactive)"}]}, {"smiles": "CCC(=O)N1CCc2cc(-c3csc(NC(=O)c4ccco4)n3)ccc21", "values": [{"measurement": "activity change, negative = cytotoxicity", "setting": "[2]; at 35 µM (top of the series)", "result": "-2.4% (inactive)"}]}, {"smiles": "O=C(CN(C(=O)Cn1nnc(-c2ccc3c(c2)OCO3)n1)C1CCCCC1)NC1CCCC1", "values": [{"measurement": "activity change, negative = cytotoxicity", "setting": "[2]; at 35 µM (top of the series)", "result": "-3.34% (inactive)"}]}, {"smiles": "COc1cc(OC)cc(C(=O)Nc2nc(-c3ccc4c(c3)CCN4C(=O)CN(C)C)cs2)c1", "values": [{"measurement": "activity change, negative = cytotoxicity", "setting": "[2]; at 35 µM (top of the series)", "result": "-10.2% (inactive)"}]}, {"smiles": "COc1ccc(-c2nnn(CC(=O)N(CC3CCCCC3)C(C)C(=O)NC3CCCC3)n2)cc1OC", "note": "(stereo not given)", "values": [{"measurement": "activity change, negative = cytotoxicity", "setting": "[2]; at 35 µM (top of the series)", "result": "3.32% (inactive)"}]}, {"smiles": "CC(C)NC(=O)Nc1cccc2c1O[C@H](CN(C)Cc1ccc(Cl)c(Cl)c1)[C@@H](C)CN([C@@H](C)CO)C2=O", "values": [{"measurement": "activity change, negative = cytotoxicity", "setting": "[2]; at 11 µM (top of the series)", "result": "6.58% (inactive)"}]}, {"smiles": "CCOc1ccccc1/C=C/c1onc(C)c1S(=O)(=O)N1CCC(C(=O)NC(C)(C)C)CC1", "values": [{"measurement": "IC50", "setting": "[1]", "result": 33.8, "unit": "µM"}]}, {"smiles": "COc1ccc(-c2nnn(CC(=O)N(C3CCCC3)C(C)C(=O)NC3CCCC3)n2)cc1OC", "note": "(stereo not given)", "values": [{"measurement": "activity change, negative = cytotoxicity", "setting": "[2]; at 35 µM (top of the series)", "result": "-0.791% (inactive)"}]}, {"smiles": "COc1ccc(-c2cc(CC(=O)N(C3CCCCC3)C(C)C(=O)NC3CCCC3)no2)cc1OC", "note": "(stereo not given)", "values": [{"measurement": "activity change, negative = cytotoxicity", "setting": "[2]; at 35 µM (top of the series)", "result": "3.77% (inactive)"}]}, {"smiles": "CC1CCC/C=C/C2CC(O)CC2C(O)/C=C\\C(=O)O1", "note": "(stereo not given)", "values": [{"measurement": "activity change, negative = cytotoxicity", "setting": "[2]; at 35 µM (top of the series)", "result": "-9.81% (inactive)"}]}, {"smiles": "COc1ccc(-c2nnn(CC(=O)N(C3CCCCC3)C(C)C(=O)NC3CCCC3)n2)cc1OC", "note": "(stereo not given)", "values": [{"measurement": "activity change, negative = cytotoxicity", "setting": "[2]; at 35 µM (top of the series)", "result": "37.1% (inactive)"}]}, {"smiles": "CC(C)(Sc1cc(C(C)(C)C)c(O)c(C(C)(C)C)c1)Sc1cc(C(C)(C)C)c(O)c(C(C)(C)C)c1", "values": [{"measurement": "activity change, negative = cytotoxicity", "setting": "[2]; at 35 µM (top of the series)", "result": "-1.63% (inactive)"}]}, {"smiles": "CCOc1ccc(NC(=O)CN2CCN(CC(=O)Nc3cc(OC)cc(OC)c3)CC2)cc1", "values": [{"measurement": "activity change, negative = cytotoxicity", "setting": "[2]; at 68 µM (top of the series)", "result": "-0.275% (inactive)"}]}, {"smiles": "C[C@H](C(=O)NC1CCCC1)N(C(=O)Cn1nnc(-c2ccc3c(c2)OCO3)n1)C1CCCCC1", "values": [{"measurement": "activity change, negative = cytotoxicity", "setting": "[2]; at 35 µM (top of the series)", "result": "-10.6% (inactive)"}]}, {"smiles": "C[C@@H]1CN([C@H](C)CO)C(=O)c2cc(NC(=O)Cc3cn(C)c4ccccc34)ccc2O[C@H]1CN(C)S(=O)(=O)c1ccc(Cl)cc1", "values": [{"measurement": "activity change, negative = cytotoxicity", "setting": "[2]; at 35 µM (top of the series)", "result": "4.93% (inactive) and -3.5% (inactive) and 6.65% (inactive)"}]}]}
